Experimental data: ChEMBL document CHEMBL1671627, “Increasing trends in antimicrobial resistance among clinically important anaerobes and Bacteroides fragilis isolates causing nosocomial infections: emerging resistance to carbapenems” (2008)
Values after ≈ are worked out from the molar mass of the structure shown.

Key:
Fusobacterium varium [1] = assay: Antibacterial activity against Fusobacterium varium assessed as susceptible isolates by CLSI agar dilution method in presence of clavulanate; format: functional
Summary of the method: (§1)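 Agar dilution per CLSI guidelines on nonduplicate anaerobic bloodstream isolates collected at NTUH, January to December 2006. Isolates were spotted by Steers replicator onto supplemented Brucella blood agar and incubated anaerobically for 48 h at 35°C. MIC was the lowest drug concentration that inhibited growth. B. fragilis ATCC 25285, B. thetaiotaomicron ATCC 29741 and E. lentum ATCC 43055 were run as QC in each run.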

Prevotella buccae = assay: Antibacterial activity against Prevotella buccae assessed as resistant isolates by CLSI agar dilution method in presence of clavulanate; format: functional, Segatella buccae
Summary of the method: (§2)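 207 nonduplicate anaerobic blood isolates from patients with bloodstream infections at NTUH, collected January–December 2006. MICs were determined by agar dilution following CLSI guidelines. Inocula were applied with a Steers replicator onto supplemented Brucella blood agar and incubated 48 h at 35°C in an anaerobic chamber. MIC was the lowest concentration inhibiting growth. B. fragilis ATCC 25285, B. thetaiotaomicron ATCC 29741 and E. lentum ATCC 43055 served as controls in each run.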

[2] = system: Prevotella melaninogenica; assay: Antibacterial activity against Prevotella melaninogenica by CLSI agar dilution method in presence of clavulanate; format: functional; summary of the method: as §1
[3] = system: Bacteroides thetaiotaomicron; assay: Antibacterial activity against beta-lactamase producing Bacteroides thetaiotaomicron assessed as resistant isolates by CLSI agar dilution method in presence of clavulanate; format: functional; summary of the method: as §2
Parvimonas micra [4] = assay: Antibacterial activity against beta-lactamase producing Micromonas micros by CLSI agar dilution method in presence of clavulanate; format: functional
Summary of the method: (§3)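 CLSI agar dilution MICs for anaerobic blood isolates (nonduplicate) collected from bloodstream-infection patients at a Taiwanese tertiary hospital, January–December 2006. Isolates were spotted by Steers replicator onto supplemented Brucella blood agar and incubated anaerobically for 48 h at 35°C. MIC was the lowest drug concentration inhibiting growth. Each run included B. fragilis ATCC 25285, B. thetaiotaomicron ATCC 29741 and E. lentum ATCC 43055 as quality-control strains.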

[5] = system: Peptoniphilus asaccharolyticus; assay: Antibacterial activity against beta-lactamase producing Peptoniphilus asaccharolyticus by CLSI agar dilution method in presence of clavulanate; format: functional; summary of the method: as §3
Fusobacterium varium [6] = assay: Antibacterial activity against Fusobacterium varium assessed as resistant isolates by CLSI agar dilution method in presence of clavulanate; format: functional; summary of the method: as §2
[7] = system: Peptoniphilus asaccharolyticus; assay: Antibacterial activity against beta-lactamase producing Peptoniphilus asaccharolyticus assessed as susceptible isolates by CLSI agar dilution method in presence of clavulanate; format: functional; summary of the method: as §3
Clostridium tertium [8] = assay: Antibacterial activity against beta-lactamase producing Clostridium tertium by CLSI agar dilution method in presence of clavulanate; format: functional; summary of the method: as §3
Phocaeicola vulgatus [9] = assay: Antibacterial activity against beta-lactamase producing Bacteroides vulgatus by CLSI agar dilution method in presence of clavulanate; format: functional; summary of the method: as §3
Bacteroides uniformis = assay: Antibacterial activity against beta-lactamase producing Bacteroides uniformis assessed as susceptible isolates by CLSI agar dilution method in presence of clavulanate; format: functional; summary of the method: as §1
[10] = system: Peptostreptococcus anaerobius; assay: Antibacterial activity against beta-lactamase producing Peptostreptococcus anaerobius assessed as susceptible isolates by CLSI agar dilution method in presence of clavulanate; format: functional; summary of the method: as §3
Veillonella parvula [11] = assay: Antibacterial activity against Veillonella parvula by CLSI agar dilution method in presence of clavulanate; format: functional; summary of the method: as §1
Bacteroides fragilis [12] = assay: Antibacterial activity against Bacteroides fragilis assessed as resistant isolates by CLSI agar dilution method in presence of clavulanate; format: functional; summary of the method: as §2
[13] = system: Fusobacterium necrophorum; assay: Antibacterial activity against Fusobacterium necrophorum assessed as resistant isolates by CLSI agar dilution method; format: functional
Bacteroides caccae [14] = assay: Antibacterial activity against beta-lactamase producing Bacteroides caccae assessed as resistant isolates by CLSI agar dilution method in presence of Tazobactam; format: functional; summary of the method: as §2
Fusobacterium nucleatum [15] = assay: Antibacterial activity against Fusobacterium nucleatum assessed as resistant isolates by CLSI agar dilution method in presence of Tazobactam; format: functional; summary of the method: as §2
Prevotella bivia = assay: Antibacterial activity against Prevotella bivia by CLSI agar dilution method; format: functional
Finegoldia magna [16] = assay: Antibacterial activity against beta-lactamase producing Finegoldia magna assessed as susceptible isolates by CLSI agar dilution method; format: functional
Bacteroides fragilis [17] = assay: Antibacterial activity against Bacteroides fragilis assessed as susceptible isolates by CLSI agar dilution method; format: functional
Phocaeicola vulgatus [18] = assay: Antibacterial activity against beta-lactamase producing Bacteroides vulgatus assessed as resistant isolates by CLSI agar dilution method; format: functional
Prevotella intermedia = assay: Antibacterial activity against Prevotella intermedia assessed as resistant isolates by CLSI agar dilution method in presence of Tazobactam; format: functional; summary of the method: as §2
Bacteroides caccae [19] = assay: Antibacterial activity against beta-lactamase producing Bacteroides caccae by CLSI agar dilution method in presence of Tazobactam; format: functional; summary of the method: as §1
Finegoldia magna [20] = assay: Antibacterial activity against beta-lactamase producing Finegoldia magna assessed as resistant isolates by CLSI agar dilution method in presence of Tazobactam; format: functional; summary of the method: as §2
[21] = system: Clostridium paraputrificum; assay: Antibacterial activity against beta-lactamase producing Clostridium paraputrificum assessed as resistant isolates by CLSI agar dilution method; format: functional
Fusobacterium varium [22] = assay: Antibacterial activity against Fusobacterium varium assessed as susceptible isolates by CLSI agar dilution method; format: functional
Parvimonas micra [23] = assay: Antibacterial activity against beta-lactamase producing Micromonas micros assessed as susceptible isolates by CLSI agar dilution method; format: functional
Clostridium tertium [24] = assay: Antibacterial activity against beta-lactamase producing Clostridium tertium by CLSI agar dilution method; format: functional
Fusobacterium nucleatum [25] = assay: Antibacterial activity against Fusobacterium nucleatum by CLSI agar dilution method in presence of Tazobactam; format: functional; summary of the method: as §1
Clostridium septicum [26] = assay: Antibacterial activity against beta-lactamase producing Clostridium septicum assessed as resistant isolates by CLSI agar dilution method in presence of Tazobactam; format: functional; summary of the method: as §2
Clostridium septicum [27] = assay: Antibacterial activity against beta-lactamase producing Clostridium septicum assessed as susceptible isolates by CLSI agar dilution method; format: functional
Bacteroides fragilis [28] = assay: Antibacterial activity against Bacteroides fragilis by CLSI agar dilution method; format: functional
Veillonella parvula [29] = assay: Antibacterial activity against Veillonella parvula by CLSI agar dilution method; format: functional

Structure (SMILES): CC1(C)S[C@@H]2[C@H](NC(=O)[C@H](N)c3ccc(O)cc3)C(=O)N2[C@H]1C(=O)O [AMOXICILLIN]
- Activity (Fusobacterium varium [1]): 89%
- Activity (Prevotella buccae): 6%
- MIC50 [2]: 4 µg/mL
- MIC90 [2]: 16 µg/mL
- Activity [3]: 33%
- MIC50 (Parvimonas micra [4]): 0.25 µg/mL
- MIC90 (Parvimonas micra [4]): 2 µg/mL
- MIC50 [5]: 0.25 µg/mL
- MIC90 [5]: 2 µg/mL
- Activity (Fusobacterium varium [6]): 7%
- Activity [7]: 94%
- MIC50 (Clostridium tertium [8]): 0.5 µg/mL
- MIC90 (Clostridium tertium [8]): 2 µg/mL
- MIC50 (Phocaeicola vulgatus [9]): 8 µg/mL
- MIC90 (Phocaeicola vulgatus [9]): 32 µg/mL
- Activity (Bacteroides uniformis): 53%
- Activity [10]: 94%
- MIC (Veillonella parvula [11]): 0.12 µg/mL
- Activity (Bacteroides fragilis [12]): 23%

Structure (SMILES): CCN1CCN(C(=O)N[C@@H](C(=O)N[C@@H]2C(=O)N3[C@@H]2SC(C)(C)[C@@H]3C(=O)O)c2ccccc2)C(=O)C1=O [PIPERACILLIN]
- Activity [13]: 10%
- Activity (Bacteroides caccae [14]): 4%
- Activity (Fusobacterium nucleatum [15]): 0%
- MIC50 (Prevotella bivia): 16 µg/mL (≈ 30.9 µM)
- MIC90 (Prevotella bivia): 128 µg/mL (≈ 247 µM)
- Activity (Finegoldia magna [16]): 97%
- Activity (Bacteroides fragilis [17]): 62%
- Activity (Phocaeicola vulgatus [18]): 65%
- Activity (Prevotella intermedia): 0%
- MIC50 (Bacteroides caccae [19]): 8 µg/mL
- MIC90 (Bacteroides caccae [19]): 16 µg/mL
- Activity (Finegoldia magna [20]): 0%
- Activity [21]: 0%
- Activity (Fusobacterium varium [22]): 90%
- Activity (Parvimonas micra [23]): 97%
- MIC50 (Clostridium tertium [24]): 0.25 µg/mL (≈ 0.483 µM)
- MIC90 (Clostridium tertium [24]): 2 µg/mL (≈ 3.86 µM)
- MIC50 (Fusobacterium nucleatum [25]): 0.5 µg/mL
- MIC90 (Fusobacterium nucleatum [25]): 2 µg/mL
- Activity (Clostridium septicum [26]): 0%
- Activity (Clostridium septicum [27]): 100%
- MIC50 (Bacteroides fragilis [28]): 8 µg/mL (≈ 15.5 µM)
- MIC90 (Bacteroides fragilis [28]): > 128 µg/mL
- MIC (Veillonella parvula [29]): 1 µg/mL (≈ 1.93 µM)
